Reference: ChEMBL document CHEMBL1933048, “Inhibition of the pore-forming protein perforin by a series of aryl-substituted isobenzofuran-1(3H)-ones” (Bioorg Med Chem, 2012)
Calls of active or inactive are those of the source. No cut-off for these calls is given here.

Columns and labels:
Type in all cases: cell-based
[1] = biological target: T1, Perforin-1 (Homo sapiens) (UniProt P14222); test: Inhibition of perforin released from human KHYG-1 NK cells assessed as inhibition of perforin-mediated lysis of human K562 cells at 20 uM by [51Cr] release assay in absence of serum
T1 sequence (whole entry): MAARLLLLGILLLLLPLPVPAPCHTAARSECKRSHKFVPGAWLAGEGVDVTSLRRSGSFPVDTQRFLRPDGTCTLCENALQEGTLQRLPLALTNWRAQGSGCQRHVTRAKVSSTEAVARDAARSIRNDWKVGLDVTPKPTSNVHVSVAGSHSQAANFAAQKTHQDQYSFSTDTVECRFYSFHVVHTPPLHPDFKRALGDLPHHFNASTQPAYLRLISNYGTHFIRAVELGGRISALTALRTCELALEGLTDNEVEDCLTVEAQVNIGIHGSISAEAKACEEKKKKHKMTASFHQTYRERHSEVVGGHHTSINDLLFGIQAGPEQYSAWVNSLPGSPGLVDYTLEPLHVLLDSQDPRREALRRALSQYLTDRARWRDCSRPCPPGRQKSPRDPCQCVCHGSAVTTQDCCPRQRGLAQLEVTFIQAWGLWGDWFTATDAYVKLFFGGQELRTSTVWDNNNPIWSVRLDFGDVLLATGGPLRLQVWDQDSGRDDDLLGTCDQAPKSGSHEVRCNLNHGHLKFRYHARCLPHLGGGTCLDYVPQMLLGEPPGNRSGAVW
How it was run: (§1)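 KHYG-1 cells (4 × 10⁵/mL, RPMI + 0.1% BSA) received either BSA medium or 10% mouse serum final, then compound at 20 µM for 20 min at rt. K562 cells labelled with 75 µCi ⁵¹Cr (90 min, 37 °C) and washed were added at E:T 2:1 for 4 h at 37 °C. ⁵¹Cr release was gamma-counted. Specific lysis used spontaneous/maximum release, and inhibition was taken vs untreated control. Triplicate wells; ≥3 determinations.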

[2] = biological target: T1, Perforin-1 (Homo sapiens); test: Inhibition of perforin released from human KHYG-1 NK cells assessed as inhibition of perforin-mediated lysis of human K562 cells at 20 uM by [51Cr] release assay in presence of 10% mouse serum; how it was run: as §1
[3] = Cytotoxicity against human KHYG-1 NK cells assessed as cell viability at 20 uM after 18 to 24 hrs by trypan blue assay; conditions: read-out: Activity
How it was run: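 KHYG-1 NK cells were suspended at 4 × 10⁵ cells/mL in RPMI + 0.1% BSA and treated with compound at rt for 20 min. Instead of target cells, RPMI + 0.1% BSA was added, followed by 4 h at 37 °C. Cells were washed ×3 and kept in complete medium for 18–24 h at 37 °C. Trypan blue viable/total counts gave % viability vs a DMSO control. Values are the mean of ≥3 determinations.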

[4] = biological target: Pneumolysin (Streptococcus pneumoniae serotype 4 (strain ATCC BAA-334 / TIGR4)) (UniProt P0C2J9); test: Inhibition of Streptococcus pneumoniae pneumolysin-mediated lysis of Jurkat cells assessed as [51Cr] release at 20 uM […] for 30 mins followed by incubation with [51Cr]-labeled Jurkat cells by gamma counting
Sequence of Pneumolysin (Streptococcus pneumoniae serotype 4 (strain ATCC BAA-334 / TIGR4)) (P0C2J9 whole entry): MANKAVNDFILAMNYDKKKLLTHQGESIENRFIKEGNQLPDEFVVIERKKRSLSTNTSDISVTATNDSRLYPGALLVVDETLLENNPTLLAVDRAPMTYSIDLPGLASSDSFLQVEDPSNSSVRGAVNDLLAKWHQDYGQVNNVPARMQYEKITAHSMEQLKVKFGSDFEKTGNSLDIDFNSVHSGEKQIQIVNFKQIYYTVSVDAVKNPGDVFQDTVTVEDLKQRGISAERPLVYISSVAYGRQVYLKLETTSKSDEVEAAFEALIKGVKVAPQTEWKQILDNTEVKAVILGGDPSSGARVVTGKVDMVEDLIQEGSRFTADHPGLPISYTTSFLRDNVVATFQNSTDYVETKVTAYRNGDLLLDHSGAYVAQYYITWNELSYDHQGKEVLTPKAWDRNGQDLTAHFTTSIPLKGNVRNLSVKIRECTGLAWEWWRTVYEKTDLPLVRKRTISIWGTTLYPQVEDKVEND
How it was run: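 Single 20 µM concentration, preincubated 30 min with pneumolysin in place of perforin, with DMSO as negative control. Jurkat cells were labelled 1 h with 100 µCi ⁵¹Cr, washed three times, and resuspended at 1 × 10⁵ cells/mL in RPMI with 0.1% BSA. Labelled cells were then added for 4 h at 37 °C, and supernatant radioactivity was gamma-counted.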

[5] = biological target: T1, Perforin-1 (Homo sapiens); test: Inhibition of recombinant perforin-mediated lysis of Jurkat cells assessed as [51Cr] release at 20 uM preincubated with perforin for 30 mins followed by incubation with [51Cr]-labeled Jurkat cells by gamma counting
How it was run: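 Compound at 20 µM was preincubated with recombinant perforin for 30 min, with DMSO as negative control. Jurkat cells were labelled with 100 µCi ⁵¹Cr for 1 h, washed ×3 and used at 1 × 10⁵/mL in RPMI + 0.1% BSA. They were added and incubated for 4 h at 37 °C. Supernatant radioactivity was measured by gamma counting. Triplicate points.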

## O=C1NC(=S)N/C1=C/c1cnc(-c2ccc3c(c2)COC3=O)s1
[1]
  inhibition: 45%
[2]
  inhibition: 27%
[3]
  viability at 20 µM: 68%

## O=C1NC(=S)N/C1=C/c1cc2cc(-c3ccc4c(c3)COC4=O)ccc2[nH]1
[1]
  inhibition: 91%
[2]
  inhibition: 83%
[3]
  viability at 20 µM: 23.2%

## O=C1NC(=S)N/C1=C/c1cc(-c2ccc3c(c2)COC3=O)no1
[1]
  inhibition: 41%
[2]
  inhibition: 23%
[3]
  viability at 20 µM: 63%

## O=C1NC(=S)N/C1=C/c1cc2cc(-c3ccc4c(c3)COC4=O)ccc2o1
[1]
  inhibition: 61%
[2]
  inhibition: 35%
[3]
  viability at 20 µM: 29.9%

## O=C1NC(=S)N/C1=C/c1ccc(-c2ccc3c(c2)COC3=O)cc1
[1]
  inhibition: 28%
[2]
  inhibition: 30%
[3]
  viability at 20 µM: 59%

## O=C1NC(=S)N/C1=C/c1cc2cc(-c3ccc4c(c3)COC4=O)ccc2s1
[1]
  inhibition: 51%
[2]
  inhibition: 17%
[3]
  viability at 20 µM: 27%

## O=C1NC(=O)/C(=C\c2ccc(-c3ccc4c(c3)COC4=O)s2)S1
[1]
  inhibition: 36%
[2]
  inhibition: 12%
[3]
  viability at 20 µM: 19%

## O=C1NC(=S)N/C1=C/c1csc(-c2ccc3c(c2)COC3=O)n1
[1]
  inhibition: 11%
[2]
  inhibition: 2%
[3]
  viability at 20 µM: 25%

## O=C1NC(=S)N/C1=C/c1cc2ccc(-c3ccc4c(c3)COC4=O)cc2s1
[1]
  inhibition: 46%
[2]
  inhibition: 25%
[3]
  viability at 20 µM: 19.7%

## O=C1NC(=S)N/C1=C/c1ccc(-c2ccc3c(c2)COC3=O)cn1
[1]
  inhibition: 37%
[2]
  inhibition: 20%
[3]
  viability at 20 µM: 92%

## O=C1NC(=S)N/C1=C/c1ccc(-c2ccc3c(c2)COC3=O)s1
[1]
  inhibition: 53%
[2]
  inhibition: 38.9%
[3]
  viability at 20 µM: 88%

## O=C1NC(=S)N/C1=C/c1cc(-c2ccc3c(c2)COC3=O)cs1
[1]
  inhibition: 49%
[2]
  inhibition: 42%
[3]
  viability at 20 µM: 55%

## O=C1NC(=S)N/C1=C/c1ccc2cc(-c3ccc4c(c3)COC4=O)ccc2n1
[1]
  inhibition: 60%
[2]
  inhibition: 35%
[3]
  viability at 20 µM: 48.5%

## Cc1cc2c(c(=S)[nH]1)C(=O)OC2=Cc1csc2ccccc12
[1]
  inhibition: 41%
[2]
  inhibition: 10.3%
[3]
  viability at 20 µM: 77%

## O=C1NC(=S)N/C1=C/c1ccc2ccc(-c3ccc4c(c3)COC4=O)cc2n1
[1]
  inhibition: 52%
[2]
  inhibition: 38%
[3]
  viability at 20 µM: 59%

## O=C1NC(=S)N/C1=C/c1nc(-c2ccc3c(c2)COC3=O)cs1
[1]
  inhibition: 30%
[2]
  inhibition: 13%
[3]
  viability at 20 µM: 91%

## O=C1NC(=S)NC(=O)C1=Cc1ccc(-c2ccc3c(c2)COC3=O)s1
[1]
  inhibition: 91%
[2]
  inhibition: 73%
[3]
  viability at 20 µM: 38%

## O=C1NC(=S)N/C1=C/c1cc(-c2ccc3c(c2)COC3=O)ns1
[1]
  inhibition: 45%
[2]
  inhibition: 26%
[3]
  viability at 20 µM: 57%

## O=C1NC(=S)N/C1=C/c1ccc(-c2ccc3c(c2)COC3=O)o1
[1]
  inhibition: 74%
[2]
  inhibition: 23%
[3]
  viability at 20 µM: 66%
[4]
  inhibition: inactive
[5]
  inhibition: Active

## O=C1NC(=S)N/C1=C/c1cc2ccc(-c3ccc4c(c3)COC4=O)cc2[nH]1
[1]
  inhibition: 100%
[2]
  inhibition: 100%
[3]
  viability at 20 µM: 10%

## O=C1NC(=O)C(=Cc2ccc(-c3ccc4c(c3)COC4=O)s2)C(=O)N1
[1]
  inhibition: 52%
[2]
  inhibition: 10%
[3]
  viability at 20 µM: 77.6%

## O=C1NC(=O)/C(=C\c2ccc(-c3ccc4c(c3)COC4=O)s2)N1
[1]
  inhibition: 54%
[2]
  inhibition: 64%
[3]
  viability at 20 µM: 91.5%
